Experimental data published in publication PMC3873039 (Anti-Cancer Agents in Medicinal Chemistry, 2013).

Experiments:
THP-1 [1] = assay: CellTiter-Glo luminescent cell viability assay; type: cell-based, human; details: THP-1, 24 h, doses 0, 2, 10, 50, 250, 500 µM, p<0.05
Outline: (§1)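 Cells grown in RPMI 1640 with 10% FBS, 1.5 mM L-glutamine and penicillin/streptomycin at 37 °C, 5% CO2. Seeded at 2.5 x 10³ cells/well and exposed 24 h to ethanol-dissolved test compound (0, 2, 10, 50, 250, 500 µM) with 0.1% ethanol vehicle. ATP luminescence normalized to vehicle (100%). IC50 taken from linear regression. Lowest significant dose set by one-way ANOVA/Tukey, p<0.05. Triplicates, three independent experiments.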

[2] = tested on: non-tumor cord blood (CD34+) cells; assay: CellTiter-Glo luminescent cell viability assay; type: cell-based; details: 24 h; for IC50: read-out: IC50 (50% inhibition of cellular proliferation), CD34+ non-tumour control cells, 24 h treatment; for The lowest dose of polyphenols at which there was a significant inhibition of cell proliferation compared to the vehicle control: CD34+ non-tumour control cells, doses 0, 2, 10, 50, 250, 500 µM, p<0.05
Outline: as §1

JURKAT [3] = assay: Cell cycle analysis, propidium iodide flow cytometry; type: cell-based, human; details: IC50 dose, 24 h, p<0.05
Outline: (§2)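 Seeded at 0.5 x 10^6 cells per well in 12-well plates and treated 24 h at the IC50 concentration of each test compound from CellTiter-Glo. Cells were pelleted (400 g, 5 min), PBS-washed and fixed in 80% ethanol overnight at -20 °C. Staining used 50 µg/mL PI plus RNase overnight at 4 °C.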

THP-1 [4] = assay: as above; type: cell-based, human; details: THP-1, IC50 dose, 24 h; vehicle control G0/G1 = 42.3%
Outline: as §2

KG1a = assay: as above; type: cell-based, human; details: IC50 dose, 24 h, vehicle control G0/G1 = 44.6%
Outline: as §2

JURKAT [5] = assay: NucView caspase 3 activity assay by flow cytometry; type: cell-based, human; details: 24 h; for EC50: Homo sapiens, Jurkat, read-out: AP50 (50% induction of apoptosis), Caspase 3 activity assay (C3); for The lowest dose of polyphenols at which there was a significant induction of apoptosis compared to the vehicle control: JURKAT, caspase 3 activity, p<0.05
Outline: (§3)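 Seeded at 0.5 x 10⁶ cells/well and treated 24 h, with series of 0–50 or 0–250 µM depending on compound. Normalized to vehicle (0% apoptosis). Mean ± STD, three independent experiments in triplicate. One-way ANOVA/Tukey, p<0.05. AP50 = concentration giving 50% apoptotic cells.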

HL60 = assay: NucView caspase 3 activity assay by flow cytometry; type: cell-based, human; details: for The lowest dose of polyphenols at which there was a significant induction of apoptosis compared to the vehicle control: HL60, caspase 3 activity, 24 h, p<0.05; for EC50: Homo sapiens, HL-60, 24 h, read-out: AP50 (50% induction of apoptosis), Caspase 3 activity assay (C3)
Outline: as §3

THP-1 [6] = assay: NucView caspase 3 activity assay by flow cytometry; type: cell-based, human; details: for EC50: Homo sapiens, THP-1, 24 h, read-out: AP50 (50% induction of apoptosis), Caspase 3 activity assay (C3); for The lowest dose of polyphenols at which there was a significant induction of apoptosis compared to the vehicle control: THP-1, caspase 3 activity, 24 h, p<0.05
Outline: as §3

U937 [7] = assay: NucView caspase 3 activity assay by flow cytometry; type: cell-based, human; details: for EC50: Homo sapiens, U-937, 24 h, read-out: AP50 (50% induction of apoptosis), Caspase 3 activity assay (C3); for The lowest dose of polyphenols at which there was a significant induction of apoptosis compared to the vehicle control: U937, caspase 3 activity, 24 h, p<0.05
Outline: as §3

JURKAT [8] = assay: Hoechst 33342 nuclear morphological analysis of apoptosis; type: cell-based; details: Homo sapiens, 24 h, read-out: AP50 (50% induction of apoptosis), Hoechst 33342 staining (Hoe)
Outline: (§4)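 Seeded at 0.5 x 10⁶ cells/well in 12-well plates and treated 24 h. Cells were pelleted (400 g, 5 min, 4 °C), washed in PBS, fixed in 4% paraformaldehyde, cytospun, air-dried, then stained with 10 μg/ml Hoechst 33342 for 10 min in the dark. Fluorescence microscopy: 200 cells counted, scored by condensed/intense nuclei, shrinkage, blebbing and apoptotic bodies. % apoptotic nuclei calculated. AP50 = concentration giving 50% apoptotic cells.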

THP-1 [9] = assay: as above; type: cell-based; details: Homo sapiens, THP-1, 24 h, read-out: AP50 (50% induction of apoptosis), Hoechst 33342 staining (Hoe)
Outline: as §4

K562 = assay: as above; type: cell-based; details: Homo sapiens, K562, 24 h, read-out: AP50 (50% induction of apoptosis), Hoechst 33342 staining (Hoe)
Outline: as §4

U937 [10] = assay: as above; type: cell-based; details: Homo sapiens, U-937, 24 h, read-out: AP50 (50% induction of apoptosis), Hoechst 33342 staining (Hoe)
Outline: as §4

all leukemia cell lines [11] = assay: CellTiter-Glo assay, summary over the leukemia panel; type: cell-based, human; details: for IC50: Homo sapiens, 24 h, read-out: IC50 values (range over leukemia cell lines)
Outline: (§5)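 Cells plated at 2.5 x 10^3 per well in complete RPMI 1640 (10% FBS, 37 °C, 5% CO2). Test compounds dissolved in ethanol and dosed at 2–500 µM for 24 h; vehicle control was 0.1% (v/v) ethanol. Viability was read as ATP luminescence, normalised to vehicle (100%). IC50 was taken from linear regression of each curve. Triplicates, three independent experiments.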

all leukemia cell lines [12] = assay: Apoptosis; type: cell-based, human; details: for EC50: Homo sapiens, 24 h, read-out: AP50 values (range over leukemia cell lines)
leukemia cell lines = assay: Cell cycle analysis, summary over the leukemia panel; type: cell-based, human; details: IC50 dose, 24 h, 8 leukemia cell lines
Outline: as §2

lymphoid cell lines = assay: CellTiter-Glo assay, summary over lymphoid lines; type: cell-based; details: Homo sapiens, 24 h, read-out: IC50 (range in lymphoid cell lines)
Outline: as §5

myeloid cell lines = assay: CellTiter-Glo assay, summary over myeloid lines; type: cell-based; details: Homo sapiens, 24 h, read-out: IC50 (range in myeloid cell lines)
Outline: as §5

[13] = cited from earlier work

Compound | EC50 (JURKAT [5]) [µM] | EC50 (HL60) [µM] | EC50 (THP-1 [6]) [µM] | EC50 (U937 [7]) [µM] | EC50 (JURKAT [8]) [µM] | EC50 (THP-1 [9]) [µM] | EC50 (K562) [µM] | EC50 (U937 [10]) [µM] | IC50 (all leukemia cell lines [11]) [µM] | EC50 (all leukemia cell lines [12]) [µM] | The lowest dose of polyphenols at which there was a significant inhibition of cell proliferation compared to the vehicle control (THP-1 [1]) [µM] | IC50 [2] [µM] | The lowest dose of polyphenols at which there was a significant inhibition of cell proliferation compared to the vehicle control [2] [µM] | Phase of cell cycle accumulation (JURKAT [3]) | Percentage of cells in G0/G1 phase of cell cycle (significant accumulation) (THP-1 [4]) | Percentage of cells in G0/G1 phase of cell cycle (significant accumulation) (KG1a) | The lowest dose of polyphenols at which there was a significant induction of apoptosis compared to the vehicle control (JURKAT [5]) [µM] | The lowest dose of polyphenols at which there was a significant induction of apoptosis compared to the vehicle control (HL60) [µM] | The lowest dose of polyphenols at which there was a significant induction of apoptosis compared to the vehicle control (THP-1 [6]) [µM] | The lowest dose of polyphenols at which there was a significant induction of apoptosis compared to the vehicle control (U937 [7]) [µM] | also measured
O=C(O)c1cc(O)c2c(c1)C(=O)c1cccc(O)c1C2=O [Rhein] | > 250 | > 250 | 50 | 60 | > 500 | 60 | > 500 | 140 |  |  | 50 | 380 | 250 | S-phase | G0/G1 =47% | G0/G1 =49% | 50 | 50 | 50 | 50 | 
O=c1cc(-c2ccccc2)oc2cc(O)cc(O)c12 [Chrysin] | 40 | 175 | > 250 | 150 | 30 | > 500 | > 500 | 32 |  |  | 250 | > 500 | 500 | G0/G1 phase | G0/G1 =52.1% | G0/G1 =50% | 50 | 50 | 250 | 50 | IC50 (lymphoid cell lines): 128 to 217 µM; IC50 (myeloid cell lines): 335 to 500 µM; Phase of cell cycle accumulation over the leukemia cell lines (leukemia cell lines): G0/G1 phase in 7 out of the 8 leukemia cell lines

Continued by falling EC50 (JURKAT [5]), values first:

EC50 (JURKAT [5]) [µM] | EC50 (HL60) [µM] | EC50 (THP-1 [6]) [µM] | EC50 (U937 [7]) [µM] | EC50 (JURKAT [8]) [µM] | EC50 (THP-1 [9]) [µM] | EC50 (K562) [µM] | EC50 (U937 [10]) [µM] | IC50 (all leukemia cell lines [11]) [µM] | EC50 (all leukemia cell lines [12]) [µM] | Compound | The lowest dose of polyphenols at which there was a significant inhibition of cell proliferation compared to the vehicle control (THP-1 [1]) [µM] | IC50 [2] [µM] | The lowest dose of polyphenols at which there was a significant inhibition of cell proliferation compared to the vehicle control [2] [µM] | Phase of cell cycle accumulation (JURKAT [3]) | Percentage of cells in G0/G1 phase of cell cycle (significant accumulation) (THP-1 [4]) | Percentage of cells in G0/G1 phase of cell cycle (significant accumulation) (KG1a) | The lowest dose of polyphenols at which there was a significant induction of apoptosis compared to the vehicle control (JURKAT [5]) [µM] | The lowest dose of polyphenols at which there was a significant induction of apoptosis compared to the vehicle control (HL60) [µM] | The lowest dose of polyphenols at which there was a significant induction of apoptosis compared to the vehicle control (THP-1 [6]) [µM] | The lowest dose of polyphenols at which there was a significant induction of apoptosis compared to the vehicle control (U937 [7]) [µM] | also measured
50 | 185 | > 250 | 50 | 130 | 283 | 500 | 195 | 180 to 450 |  | O=C1c2cccc(O)c2C(=O)c2c(O)cc(CO)cc21 [Aloe - Emodin, Aloe-emodin] | 250 | > 500 | 500 | S-phase | G0/G1 =52% | G0/G1 =50% | 50 | 50 | 50 | 50 | 
19 | 50 | > 50 | 50 | 25 | > 500 | 205 | 50 | 8 to 33 | 19 to 50 | O=c1c(O)c(-c2ccc(O)c(O)c2)oc2cc(O)cc(O)c12 [Quercetin] | 2 | > 500 | 250 | S-phase | G0/G1 =52% | G0/G1=52% | 2 | 10 | 10 | 2 | Potency relative to apigenin and chrysin (all leukemia cell lines [11]; times more potent than apigenin and chrysin): 5-10 times; IC50 (lymphoid cell lines): 8 to 20 µM; IC50 (myeloid cell lines): 33 to 155 µM; plasma concentration ([13]; 50-100 mg dose): 750 to 1500 nM; plasma half-life [13]: 11 to 28 h
2 | 8.5 | 7.8 | 4 | 9 | 10 | > 500 | 27 | 5 to 22 | 2 to 27 | Cc1cc(O)c2c(c1)C(=O)c1cc(O)cc(O)c1C2=O [Emodin] | 2 | ~150 | 50 | G0/G1 phase | G0/G1= 50.8% | G0/G1 =52.9% | 2 | 10 | 2 | 2 | Number of leukemia cell lines in which 50% apoptosis was induced (all leukemia cell lines [12]; Jurkat, MOLT3, HL-60, THP-1 and U937): 5 of the 8; Phase of cell cycle accumulation over the leukemia cell lines (leukemia cell lines): G0/G1 phase in all leukemia cell lines
